This is a sample that favours compounds with a hit; in the whole collection about 1.6% have one here.
TDP2 inh: TDP2 (human) inhibition, absorbance primary screen; O95551; recombinant TDP2, T5PNP hydrolysis, p-nitrophenol absorbance 415 nm; inhibition, % at 12.8 µM; 370,000 compounds, 0.34% hits; AID 720702;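 active means inhibition above the mean of all tested compounds plus 3 SD, set per campaign, cut at about 25% in these data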
Target sequence (O95551 whole entry, looked up): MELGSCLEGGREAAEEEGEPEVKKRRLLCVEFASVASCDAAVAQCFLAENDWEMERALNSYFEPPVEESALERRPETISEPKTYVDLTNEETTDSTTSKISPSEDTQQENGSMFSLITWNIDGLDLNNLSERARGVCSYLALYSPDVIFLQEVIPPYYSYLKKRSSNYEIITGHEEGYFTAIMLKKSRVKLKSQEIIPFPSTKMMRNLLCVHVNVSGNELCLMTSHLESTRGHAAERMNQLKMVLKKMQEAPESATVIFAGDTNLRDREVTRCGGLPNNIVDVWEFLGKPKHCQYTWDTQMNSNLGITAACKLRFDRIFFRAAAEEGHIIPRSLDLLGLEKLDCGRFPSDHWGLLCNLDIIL
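Assay system: Recombinant human TDP2 | Quantity: 120 nM TDP2 per well | Incubation: 2 h at 37 °C | Signal: Epi absorbance | Evaluation: Percent inhibition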
PAD4 inh: blocks human protein arginine deiminase 4; inhibition, % at 6.36 µM; Q9UM07; 330,000 compounds, 0.41% hits; AID 485272; recombinant PAD4, RCA probe fluorescence polarization;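 active means percent inhibition above a cutoff equal to the mean of all tested compounds plus 3 SD, cut at about 15% in these data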
GSTO1 counter: blocks human GSTO1 in RBBP9 counter-screen. P78417. recombinant GSTO1, activity-based probe fluorescence polarization. 300,000 compounds, 1.1% hits. AID 1974. inhibition, % at 5.96 µM;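 active means inhibition above the campaign mean inhibition plus 3 SD, cut at about 35% in these data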
UBC9 SUMO inh: blocks human SUMOylation mediated by UBC9; HTRF SUMOylation assay, SAE1/SAE2 + UBC9, in vitro; P63279; AID 2006; inhibition, % at 35 µM; 290,000 compounds, 0.36% hits; in the data active means inhibition above about 50%, passing the limit was not always enough
Target sequence (P63279 whole entry, looked up): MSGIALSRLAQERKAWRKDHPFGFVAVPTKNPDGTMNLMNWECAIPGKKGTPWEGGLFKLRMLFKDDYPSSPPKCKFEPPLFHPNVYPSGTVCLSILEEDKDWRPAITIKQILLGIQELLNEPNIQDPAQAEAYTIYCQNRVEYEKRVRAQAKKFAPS
Apaf1 inhib: human Apaf-1 inhibition; O14727; 330,000 compounds, 0.71% hits; inhibition, % at 20 µM; reconstituted apoptosome caspase-3 activity, DEVD-Rh110 fluorescence; active means inhibition of at least 40% at 20 µM
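Assay system: Apoptosome proteins | Medium: pH 7.5 Hepes buffer with CHAPS, BSA, DTT | Also added: Cytochrome c and DEVD-Rh110 substrate | Times: 30 min plus 50 min, RT | Detection: Rhodamine 110 fluorescence at Ex 480/Em 540 nm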
JMJD2C inh: blocks human GASC-1 demethylase activity; Q9H3R0; GST-JMJD2C(1-420) H3K9me3 demethylation, DELFIA europium; inhibition, % at 2.35 µM; 330,000 compounds, 0.069% hits; AID 2099;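 active means more than half of a compound's replicate wells show inhibition beyond 50%, single wells judged on their own value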;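 further: signal counts dimethyl H3K9 product captured on neutravidin plate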
Apaf-1 inh conf2: Apaf-1 inhibition, single-dose confirmed; shares compounds with Apaf1 inhib; inhibition, % at 20 µM; reconstituted apoptosome, caspase-3 DEVD-Rh110 fluorescence; 1,800 compounds, 25% hits;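 active means mean inhibition of at least 40% at 20 µM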
Rh110 quench: Rh110 signal interference in Apaf-1 inhibitor counter-screen; shares compounds with Apaf1 inhib; Rh110 fluorescence interference, quenched caspase reaction; activation (fluorescence interference), % at 20 µM; 1,800 tested, under 10 active; AID 504615;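 active means signal rise of 40% or more at 20 µM, treated as a fluorescence artifact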
A number is an active result.

CC(=O)c1ccc(N(C)C)c2c(N(C)C)cccc12 was read as TDP2 inh inactive, PAD4 inh inactive, GSTO1 counter inactive, UBC9 SUMO inh inactive, Apaf1 inhib inactive and JMJD2C inh inactive.
`COc1cc(C(C)=O)ccc1OCc1cc(C(=O)N2CCSCC2)no1` gave TDP2 inh inactive, PAD4 inh inactive, GSTO1 counter inactive, UBC9 SUMO inh inactive, Apaf1 inhib inactive and JMJD2C inh inactive.
Screening CCCCCCNC(=O)N[C@@H](C(=O)NCCC[C@H]1CN2C(=NC[C@@H]2Cc2ccccc2)N1CCc1cccc(OC)c1)C(C)C returned PAD4 inh inactive, GSTO1 counter inactive, UBC9 SUMO inh inactive, Apaf1 inhib 53.7, JMJD2C inh inactive, Apaf-1 inh conf2 inactive and Rh110 quench inactive.
For C#CCN1CC(N(C)CCOC(=O)c2cc3ccccc3[nH]2)CS1(=O)=O (stereo not drawn) the results were TDP2 inh inactive.
Screening CC(C)(C)C1CCC(CN2C(Nc3ccccc3)=NC[C@@H]2Cc2ccccc2)CC1 (stereo partly drawn) returned TDP2 inh inactive, PAD4 inh inactive, Apaf1 inhib 75, JMJD2C inh inactive, Apaf-1 inh conf2 inactive and Rh110 quench inactive.
`COc1ccc(/C=C/S(=O)(=O)NCCc2ccccc2)c(CNC(=O)OC(C)(C)C)c1` gave TDP2 inh inactive.
`Cc1ccccc1NC(=O)c1cccc2c1-c1ccccc1C2=O` gave TDP2 inh inactive.
For CN(C)CCCN(C(=O)c1ccc(S(=O)(=O)N2CCCCC2)cc1)c1nc2cc3c(cc2s1)OCO3 the results were TDP2 inh inactive, PAD4 inh inactive, GSTO1 counter inactive, UBC9 SUMO inh inactive, Apaf1 inhib 42, JMJD2C inh inactive, Apaf-1 inh conf2 inactive and Rh110 quench inactive.
Cc1cc(SCC2=NNC(=O)C2)c(Cl)cc1Cl was read as TDP2 inh inactive, PAD4 inh inactive, GSTO1 counter inactive, UBC9 SUMO inh inactive, Apaf1 inhib 47, JMJD2C inh inactive, Apaf-1 inh conf2 inactive and Rh110 quench inactive.
`NC(N)=NC(N)=Nc1cccc2ccccc12` gave TDP2 inh inactive, PAD4 inh inactive, GSTO1 counter inactive, UBC9 SUMO inh inactive, Apaf1 inhib 83, JMJD2C inh inactive, Apaf-1 inh conf2 inactive and Rh110 quench inactive.
`COc1ccc(-c2cc3c(nn2)-c2ccccc2C3=O)cc1` gave TDP2 inh inactive, PAD4 inh inactive, GSTO1 counter inactive, UBC9 SUMO inh inactive, Apaf1 inhib 77, JMJD2C inh inactive, Apaf-1 inh conf2 inactive and Rh110 quench inactive.
Screening COc1ccc(-c2cc(=O)[nH]c(=O)[nH]2)cc1 returned TDP2 inh inactive, PAD4 inh inactive, GSTO1 counter inactive, UBC9 SUMO inh inactive, Apaf1 inhib inactive and JMJD2C inh inactive.
`CN(Cc1c(F)cccc1Cl)C(=O)c1ccc(COc2ccccc2)cc1` gave TDP2 inh inactive, PAD4 inh inactive, GSTO1 counter inactive, UBC9 SUMO inh inactive, Apaf1 inhib 53, JMJD2C inh inactive, Apaf-1 inh conf2 inactive and Rh110 quench inactive.
For O=C(NCCCN1CCN(c2ccc(F)cc2)CC1)Nc1ccccc1 the results were TDP2 inh inactive.
`CC1CCN(c2ccc(/C=N/n3nnnc3N)cc2[N+](=O)[O-])CC1` gave TDP2 inh inactive, PAD4 inh inactive, GSTO1 counter inactive, UBC9 SUMO inh inactive, Apaf1 inhib inactive and JMJD2C inh inactive.
For CN(C)c1cccc2cccc(N(C)C)c12 the results were TDP2 inh inactive, PAD4 inh inactive, GSTO1 counter inactive, UBC9 SUMO inh inactive, Apaf1 inhib 89.4, JMJD2C inh inactive, Apaf-1 inh conf2 inactive and Rh110 quench inactive.
For Cc1cccc(NC(=O)CN2CCN(C(=O)c3oc4c(Cl)cccc4c3C)CC2)c1C the results were TDP2 inh inactive, PAD4 inh inactive, Apaf1 inhib 69.9, JMJD2C inh inactive, Apaf-1 inh conf2 inactive and Rh110 quench inactive.
Screening Cc1nc2sccn2c(=O)c1CCN1CCC(=C(c2ccc(F)cc2)c2ccc(F)cc2)CC1 returned TDP2 inh inactive, PAD4 inh inactive, GSTO1 counter inactive, UBC9 SUMO inh inactive, Apaf1 inhib 42.3, JMJD2C inh inactive, Apaf-1 inh conf2 inactive and Rh110 quench inactive.
`COC(=O)C1=C(C)N(Cc2ccccc2)C(=NCC(C)C)N[C@H]1c1cccc(F)c1` gave TDP2 inh inactive, PAD4 inh inactive, Apaf1 inhib 44, Apaf-1 inh conf2 inactive and Rh110 quench inactive.
Screening O=C(OCc1ccccc1)c1ccccc1 returned TDP2 inh inactive, PAD4 inh inactive, GSTO1 counter inactive, Apaf1 inhib inactive and JMJD2C inh inactive.
O=C(c1ccc(Cl)c(S(=O)(=O)N2CCCCCC2)c1)N1CCCC(C(F)(F)F)C1 (stereo not drawn) was read as TDP2 inh inactive, PAD4 inh inactive, GSTO1 counter inactive, Apaf1 inhib 60, JMJD2C inh inactive, Apaf-1 inh conf2 inactive and Rh110 quench inactive.
`O=C(O)c1cc(S(=O)(=O)NCC2COc3ccccc3O2)ccc1Cl` (stereo not drawn) gave TDP2 inh inactive, PAD4 inh inactive, Apaf1 inhib inactive and JMJD2C inh inactive.
Screening O=C(NCCc1ccccc1)c1ccc2nc(-c3ccco3)c(-c3ccco3)nc2c1 returned PAD4 inh inactive, GSTO1 counter 45.9, UBC9 SUMO inh inactive, Apaf1 inhib 45.8, JMJD2C inh inactive, Apaf-1 inh conf2 inactive and Rh110 quench inactive.
For COc1ccc(CN2C[C@]3(C=C(C)Cn4c(=O)n(-c5ccccc5)c(=O)n43)N=C2NC(=O)c2ccccc2)c(OC)c1 the results were TDP2 inh inactive.
`COc1ccccc1OCC(=O)NCC1CCCN(C(=O)c2ccccc2SC)C1` (stereo not drawn) gave TDP2 inh inactive, PAD4 inh inactive, GSTO1 counter inactive, UBC9 SUMO inh inactive, Apaf1 inhib 50.9, JMJD2C inh inactive, Apaf-1 inh conf2 inactive and Rh110 quench inactive.
`O=C(Nc1ccc2ccccc2c1)NC1CCCCN(Cc2ccc(Cl)cc2)C1=O` (stereo not drawn) gave TDP2 inh inactive.
Screening c1csc(Cc2nn3c(-c4n[nH]c5c4CCC5)nnc3s2)c1 returned TDP2 inh inactive, PAD4 inh inactive, GSTO1 counter inactive, UBC9 SUMO inh inactive, Apaf1 inhib 41, JMJD2C inh inactive, Apaf-1 inh conf2 inactive and Rh110 quench inactive.
Screening CN(C)S(=O)(=O)c1cccc(NC(=S)Nc2cc(Cl)cc(Cl)c2)c1 returned TDP2 inh inactive, PAD4 inh inactive, GSTO1 counter inactive, UBC9 SUMO inh inactive, Apaf1 inhib inactive and JMJD2C inh inactive.
